Legend:
[1] = test system: Human immunodeficiency virus 1; assay: Antiviral activity against multidrug-resistant HIV1 with reverse transcriptase clone 7324-1 infected human MT2 cells assessed as inhibition of p24 antigen production after 4 days by ELISA; format: functional, organism-based; conditions: Human immunodeficiency virus 1, MT2, 96 h
Summary of the method: (§1)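 MT-2 cells (1 × 10⁴) infected with HIV-1 (100 TCID50) in RPMI 1640 + 10% FBS with graded compound concentrations overnight; supernatant then replaced with compound-free medium. Day 4 post-infection supernatant lysed with 5% Triton X-100; p24 quantified by sandwich ELISA (HIVIG capture, anti-p24 mAb, TMB, A450) against recombinant p24 standard. Triplicate; EC50 from % inhibition of p24.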

[2] = test system: Human immunodeficiency virus 1; assay: Antiviral activity against multidrug-resistant HIV1 with reverse transcriptase 41L, 74V, 184V, 210W, 215Y, ins SS, 98G mutation infected in human MT2 cells assessed as inhibition of p24 antigen production after 4 days by ELISA; format: functional, organism-based; conditions: Human immunodeficiency virus 1, MT2, 96 h; summary of the method: as §1
[3] = test system: Human immunodeficiency virus 1; assay: Antiviral activity against multidrug-resistant HIV1 with reverse transcriptase 41L, 67N, 210W, 215Y, 184V, 103N mutation infected in human MT2 cells assessed as inhibition of p24 antigen production after 4 days by ELISA; format: functional, organism-based; conditions: Human immunodeficiency virus 1, MT2, 96 h; summary of the method: as §1
[4] = Therapeutic index, ratio of IC50 for human H9 cells to EC50 for HIV1 3B; format: cell-based; conditions: read-out: Ratio IC50/EC50
[5] = Selectivity index, ratio of CC50 for human MT4 cells to EC50 for HIV1 Lai; format: toxicity, cell-based
Summary of the method: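 Ratio of XTT CC50 (4-day MT-4 exposure) to p24-ELISA EC50 against HIV-1 Lai in MT-4 cells.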

[6] = Half life in Sprague-Dawley rat at 2 mg/kg, iv; format: ADME, organism-based; parameters: dose 2 mg/kg, route intravenous; conditions: in vivo
Summary of the method: (§2)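 Male Sprague-Dawley rats (180–200 g), n = 3, given 2 mg/kg i.v. or 20 mg/kg i.g. in 10% PEG400. Blood taken at 0–720 min, plasma stored at −20 °C. Plasma extracted by acetonitrile protein precipitation and analysed by LC-MS/MS against 5–5000 ng/mL standards. Non-compartmental analysis; F = dose-normalized oral AUC(0–t)/i.v. AUC(0–t). Mean ± SD.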

MT2 = assay: Cytotoxicity against human MT2 cells after 4 days by XTT assay; format: cell-based; conditions: mt2, 96 h
Summary of the method: (§3)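 Cells (5 × 10⁵/mL) incubated with graded compound at 37 °C for 4 days, then XTT (1 mg/mL) with 0.02 µM PMS added. A450 read after 4 h; CC50 by CalcuSyn. Triplicate.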

[7] = Ratio of EC50 for multidrug-resistant HIV1 with reverse transcriptase 41L, 74V, 184V, 210W, 215Y, ins SS, 98G mutation to EC50 for wild type HIV1 3B; format: functional
Summary of the method: (§4)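 Fold change: EC50 against each multi-RT-resistant strain divided by EC50 against wild-type HIV-1 IIIB, both measured by p24 ELISA in MT-2 cells (4-day infection, triplicate).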

[8] = Clearance in Sprague-Dawley rat at 2 mg/kg, iv; format: ADME, organism-based; parameters: dose 2 mg/kg, route intravenous; conditions: in vivo; summary of the method: as §2
[9] = Clearance in Sprague-Dawley rat at 20 mg/kg, intragastric gavage; format: ADME, organism-based; parameters: dose 20 mg/kg, route intragastric; conditions: in vivo, po; summary of the method: as §2
[10] = test system: Human immunodeficiency virus 1; assay: Antiviral activity against HIV1 BAL RU570 isolate of subtype G with R5 tropism in human PBMC cells assessed as inhibition of p24 antigen production after 4 days by ELISA; format: functional, organism-based; conditions: Human immunodeficiency virus 1, BAL, 96 h
Rattus norvegicus [11] = assay: Bioavailability in Sprague-Dawley rat at 20 mg/kg, intragastric gavage; format: ADME, organism-based; conditions: in vivo, po; summary of the method: as §2
[12] = test system: Human immunodeficiency virus 1; assay: Antiviral activity against HIV1 94UG103 isolate of subtype A with X4R5 tropism in human PBMC cells assessed as inhibition of p24 antigen production after 7 days by ELISA; conditions: Human immunodeficiency virus 1, PBMC, 168 h
[13] = test system: Human immunodeficiency virus 1; assay: Antiviral activity against HIV1 BAL 93MW959 isolate of subtype C with R5 tropism in human PBMC cells assessed as inhibition of p24 antigen production after 7 days by ELISA; conditions: Human immunodeficiency virus 1, BAL, 168 h
Rattus norvegicus [14] = assay: Volume of distribution in Sprague-Dawley rat at 20 mg/kg, intragastric gavage; format: ADME, organism-based; parameters: dose 20 mg/kg, route intragastric; conditions: in vivo, po; summary of the method: as §2
[15] = test system: Human immunodeficiency virus 1; assay: Antiviral activity against HIV Lai with X4 tropism infected human MT4 cells assessed as inhibition of p24 antigen production after 4 days by ELISA; format: functional, organism-based; conditions: Human immunodeficiency virus 1, M:B_Lai, MT4, 96 h
Summary of the method: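 1 × 10⁴ MT-4 cells infected with HIV-1 Lai (100 TCID50) in RPMI 1640/10% FBS with graded compound overnight. Medium then replaced with compound-free medium. Supernatant lysed with Triton X-100 on day 4 and p24 measured by sandwich ELISA (A450) against recombinant p24 standard. Triplicate; EC50 by CalcuSyn.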

[16] = Ratio of EC50 for multidrug-resistant HIV1with reverse transcriptase clone 7324-1 to EC50 for wild type HIV1 3B; format: functional; summary of the method: as §4
[17] = test system: Human immunodeficiency virus 1; assay: Antiviral activity against HIV1 3B with X4 tropism infected human MT2 cells assessed as inhibition of p24 antigen production after 4 days by ELISA; format: functional, organism-based; conditions: Human immunodeficiency virus 1, 3B, MT2, 96 h; summary of the method: as §1
[18] = test system: Human immunodeficiency virus 1; assay: Antiviral activity against wild type HIV1 3B in human MT2 cells assessed as inhibition of p24 antigen production after 4 days by ELISA; format: functional, organism-based; conditions: Human immunodeficiency virus 1, 3B, MT2, 96 h
[19] = test system: Human immunodeficiency virus 1; assay: Antiviral activity against HIV1 BAL 92US657 isolate of subtype B with R5 tropism in human PBMC cells assessed as inhibition of p24 antigen production after 7 days by ELISA; conditions: Human immunodeficiency virus 1, BAL, 168 h
[20] = Selectivity index, ratio of CC50 for human MT2 cells to EC50 for HIV1 3B; format: toxicity, cell-based; conditions: read-out: Ratio CC50/EC50
[21] = test system: Human immunodeficiency virus 1; assay: Antiviral activity against HIV1 BAL 93MW959 isolate of subtype C with R5 tropism in human PBMC cells assessed as inhibition of p24 antigen production after 4 days by ELISA; format: functional, organism-based; conditions: Human immunodeficiency virus 1, BAL, 96 h
[22] = Ratio of EC50 for multidrug-resistant HIV1 with reverse transcriptase 41 L, 67N, 210W, 215Y, 184V, 103N mutation to EC50 for wild type HIV1 3B; format: functional; summary of the method: as §4
H9 = assay: Cytotoxicity against human H9 cells; format: cell-based
MT4 = assay: Cytotoxicity against human MT4 cells after 4 days by XTT assay; format: cell-based; conditions: mt4, 96 h; summary of the method: as §3
[23] = Volume of distribution in Sprague-Dawley rat at 2 mg/kg, iv; format: ADME, organism-based; parameters: dose 2 mg/kg, route intravenous; conditions: in vivo; summary of the method: as §2
Rattus norvegicus [24] = assay: AUC (0 to t) in Sprague-Dawley rat at 2 mg/kg, iv; format: ADME, organism-based, Plasma; parameters: dose 2 mg/kg, route intravenous; conditions: in vivo; summary of the method: as §2
Rattus norvegicus [25] = assay: Half life in Sprague-Dawley rat at 20 mg/kg, intragastric gavage; format: ADME, organism-based; parameters: dose 20 mg/kg, route intragastric; conditions: in vivo, po; summary of the method: as §2
[26] = test system: Human immunodeficiency virus 1; assay: Antiviral activity against HIV1 92UG001 isolate of subtype D with X4R5 tropism in human PBMC cells assessed as inhibition of p24 antigen production after 4 days by ELISA; format: functional, organism-based; conditions: Human immunodeficiency virus 1, PBMC, 96 h
[27] = test system: Human immunodeficiency virus 1; assay: Antiviral activity against HIV1 BAL BCF02 isolate of group O with R5 tropism in human PBMC cells assessed as inhibition of p24 antigen production after 4 days by ELISA; format: functional, organism-based; conditions: Human immunodeficiency virus 1, BAL, 96 h
PBMC = assay: Cytotoxicity against human PBMC after 4 days by XTT assay; format: cell-based; conditions: 96 h
[28] = test system: Human immunodeficiency virus 1; assay: Antiviral activity against HIV1 3B infected in human H9 lymphocytes; format: functional, organism-based; conditions: Human immunodeficiency virus 1, 3B
[29] = test system: Human immunodeficiency virus 1; assay: Antiviral activity against HIV1 93BR020 isolate of subtype F with X4R5 tropism in human PBMC cells assessed as inhibition of p24 antigen production after 4 days by ELISA; format: functional, organism-based; conditions: Human immunodeficiency virus 1, PBMC, 96 h
Rattus norvegicus [30] = assay: AUC (0 to t) in Sprague-Dawley rat at 20 mg/kg, intragastric gavage; format: ADME, organism-based, Plasma; parameters: dose 20 mg/kg, route intragastric; conditions: in vivo, po; summary of the method: as §2

SMILES: Cc1ccnc2c1NC(=O)c1cccnc1N2C1CC1 [NEVIRAPINE]
- EC50 [1]: > 14.8 µM
- EC50 [2]: > 14.8 µM
- EC50 [3]: > 14.8 µM

SMILES: Cc1c(CO)c(=O)oc2c3c(ccc12)OC(C)(C)[C@H](OC(=O)C12CCC(C)(C(=O)O1)C2(C)C)[C@@H]3OC(=O)C12CCC(C)(C(=O)O1)C2(C)C (some centres not stated)
- selectivity ratio [4]: 6220

SMILES: Cc1c(CC#N)c(=O)oc2c3c(ccc12)OC(C)(C)[C@H](OC(=O)[C@@]12CC[C@](C)(C(=O)O1)C2(C)C)[C@@H]3OC(=O)[C@@]12CC[C@](C)(C(=O)O1)C2(C)C
- selectivity ratio [5]: > 66
- selectivity ratio [4]: 15400
- half-life [6]: 1.62 h
- CC50 (MT2): 40.8 µM
- Ratio EC50 [7]: 2.13
- clearance [8]: 10 mL/min/kg
- CL/F [9]: 58 mL/min/kg
- EC50 [10]: 3.27 µM
- EC90 [10]: 8.93 µM
- F (Rattus norvegicus [11]): 17.8%
- EC50 [12]: 0.84 µM
- EC90 [12]: 1.63 µM
- EC50 [1]: 3.93 µM
- EC50 [13]: 0.87 µM
- Vd (Rattus norvegicus [14]): 8.19 L/kg
- EC50 [15]: 1.51 µM
- Ratio EC50 [16]: 14.4
- EC50 [17]: 0.47 µM
- EC50 [18]: 0.2 µM
- EC50 [19]: 5.09 µM
- EC90 [19]: 9.22 µM
- selectivity ratio [20]: 86.1
- EC90 [21]: 3.06 µM
- Ratio EC50 [22]: 8.96
- IC50 (H9): > 37 µM
- EC50 [2]: 0.43 µM
- CC50 (MT4): > 100 µM
- Vd [23]: 2.34 L/kg
- AUC (Rattus norvegicus [24]): 195270.08 µg/L/min
- EC50 [3]: 1.81 µM
- t1/2 (Rattus norvegicus [25]): 2.78 h
- EC50 [26]: 0.98 µM
- EC90 [26]: 5.23 µM
- EC50 [27]: 9.92 µM
- EC90 [27]: 18.1 µM
- CC50 (PBMC): > 150 µM
- EC50 [28]: 0.0024 µM
- EC50 [29]: 2.18 µM
- EC90 [29]: 3.76 µM
- AUC (Rattus norvegicus [30]): 348067.29 µg/L/min

SMILES: Cc1cc(=O)oc2c3c(ccc12)OC(C)(C)[C@H](OC(=O)[C@@]12CC[C@](C)(C(=O)O1)C2(C)C)[C@@H]3OC(=O)[C@@]12CC[C@](C)(C(=O)O1)C2(C)C
- selectivity ratio [4]: 15700
- IC50 (H9): 23.6 µM
- EC50 [28]: 0.0015 µM

From ChEMBL document CHEMBL1151737, “Development and preclinical studies of broad-spectrum anti-HIV agent (3'R,4'R)-3-cyanomethyl-4-methyl-3',4'-di-O-(S)-camphanoyl-(+)-cis-khellactone (3-cyanomethyl-4-methyl-DCK)” (J Med Chem, 2008)
